The target of series [1] is T1, Receptor-type tyrosine-protein kinase FLT3 (Homo sapiens, UniProt P36888).
T1 sequence (P36888 whole entry): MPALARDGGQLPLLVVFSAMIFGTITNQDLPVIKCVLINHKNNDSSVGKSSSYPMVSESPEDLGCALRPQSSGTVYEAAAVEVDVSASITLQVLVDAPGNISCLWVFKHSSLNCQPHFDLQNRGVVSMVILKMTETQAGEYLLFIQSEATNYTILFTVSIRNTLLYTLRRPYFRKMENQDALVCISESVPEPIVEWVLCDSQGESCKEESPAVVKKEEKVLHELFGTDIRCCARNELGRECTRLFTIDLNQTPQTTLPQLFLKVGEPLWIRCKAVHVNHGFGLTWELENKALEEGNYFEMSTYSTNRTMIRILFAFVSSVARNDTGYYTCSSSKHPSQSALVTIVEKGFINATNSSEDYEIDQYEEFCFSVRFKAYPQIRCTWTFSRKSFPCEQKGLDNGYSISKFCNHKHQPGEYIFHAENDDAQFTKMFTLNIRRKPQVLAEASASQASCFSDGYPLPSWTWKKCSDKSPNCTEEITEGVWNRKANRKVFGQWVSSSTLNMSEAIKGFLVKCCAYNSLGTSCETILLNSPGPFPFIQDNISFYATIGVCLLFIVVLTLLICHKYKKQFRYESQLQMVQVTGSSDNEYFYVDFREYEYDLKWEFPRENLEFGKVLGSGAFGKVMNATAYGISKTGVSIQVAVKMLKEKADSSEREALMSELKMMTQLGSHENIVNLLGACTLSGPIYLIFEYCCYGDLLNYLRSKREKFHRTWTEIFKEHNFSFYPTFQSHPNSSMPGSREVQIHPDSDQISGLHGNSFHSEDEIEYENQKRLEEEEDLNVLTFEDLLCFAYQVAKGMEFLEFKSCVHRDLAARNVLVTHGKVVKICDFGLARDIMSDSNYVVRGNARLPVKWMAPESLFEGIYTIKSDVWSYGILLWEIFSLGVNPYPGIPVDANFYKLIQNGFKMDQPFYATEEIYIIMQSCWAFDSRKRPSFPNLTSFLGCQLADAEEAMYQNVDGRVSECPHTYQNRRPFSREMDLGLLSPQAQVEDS
Description: Inhibition of recombinant FLT3 using Poly (Glu,Tyr) as substrate after 2 hrs by luminescence assay.

Series [2] deals with Non-receptor tyrosine-protein kinase TYK2 (Homo sapiens, UniProt P29597). The experiment in a line: Inhibition of recombinant TYK2.
In series [3] the target is Cyclin-dependent kinase 2/cyclin A (Homo sapiens, UniProt P24941). Description: Inhibition of recombinant CDK2/Cyclin A using RbinG as substrate after 2 hrs by luminescence assay. In kind it is protein-complex assay.
In series [4] the target is Tyrosine-protein kinase JAK2 (Homo sapiens, UniProt O60674). The experiment in a line: Inhibition of recombinant JAK2 using Poly (Glu,Ala,Tyr) as substrate after 2 hrs by luminescence assay.
Series [5] has as its target T2, Tyrosine-protein kinase JAK3 (Homo sapiens, UniProt P52333).
T2 sequence (P52333 whole entry): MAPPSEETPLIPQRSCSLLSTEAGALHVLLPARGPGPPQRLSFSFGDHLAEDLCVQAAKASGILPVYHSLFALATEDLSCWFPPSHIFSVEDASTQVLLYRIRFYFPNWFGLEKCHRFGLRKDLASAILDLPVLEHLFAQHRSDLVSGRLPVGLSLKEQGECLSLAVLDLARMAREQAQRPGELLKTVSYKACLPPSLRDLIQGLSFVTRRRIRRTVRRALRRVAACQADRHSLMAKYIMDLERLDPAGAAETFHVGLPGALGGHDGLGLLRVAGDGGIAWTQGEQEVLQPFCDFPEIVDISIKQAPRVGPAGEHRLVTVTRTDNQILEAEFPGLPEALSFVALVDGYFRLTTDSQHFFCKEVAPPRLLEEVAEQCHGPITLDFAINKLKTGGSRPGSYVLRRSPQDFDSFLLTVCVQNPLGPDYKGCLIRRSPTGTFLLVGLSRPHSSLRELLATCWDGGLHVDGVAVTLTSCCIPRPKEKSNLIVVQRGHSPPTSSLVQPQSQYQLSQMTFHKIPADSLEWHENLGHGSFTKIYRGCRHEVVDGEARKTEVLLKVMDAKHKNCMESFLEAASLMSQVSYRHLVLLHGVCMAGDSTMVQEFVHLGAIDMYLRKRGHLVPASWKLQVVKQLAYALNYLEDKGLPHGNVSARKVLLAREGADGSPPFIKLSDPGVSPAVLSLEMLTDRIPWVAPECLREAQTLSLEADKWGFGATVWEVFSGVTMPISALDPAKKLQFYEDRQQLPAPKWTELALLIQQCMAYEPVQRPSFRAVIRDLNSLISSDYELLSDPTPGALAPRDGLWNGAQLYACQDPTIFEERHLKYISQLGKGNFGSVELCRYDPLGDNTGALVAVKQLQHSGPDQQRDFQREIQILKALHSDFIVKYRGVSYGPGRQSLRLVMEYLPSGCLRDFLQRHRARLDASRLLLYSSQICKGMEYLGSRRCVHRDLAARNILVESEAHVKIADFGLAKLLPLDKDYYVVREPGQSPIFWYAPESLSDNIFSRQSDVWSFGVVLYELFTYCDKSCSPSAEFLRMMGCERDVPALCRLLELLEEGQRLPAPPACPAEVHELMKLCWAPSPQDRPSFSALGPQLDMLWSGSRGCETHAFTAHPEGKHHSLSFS
Description: Inhibition of recombinant JAK3 using Poly (Glu,Ala,Tyr) as substrate after 2 hrs by luminescence assay.

In series [6] the target is Tyrosine-protein kinase JAK1 (Homo sapiens, UniProt P23458). Description: Inhibition of recombinant JAK1 using Poly (Glu,Ala,Tyr) as substrate after 2 hrs by luminescence assay. The method in brief: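 Luciferase-coupled ATP-depletion luminescence assay in 50 mM Hepes pH 7.5 with MgCl₂, MnCl₂, BGP, DTT and orthovanadate, 2 h at room temperature. Conditions per target: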

Series [7] in a line: physchem. Particulars: phosphate buffer saline, pH 7.

SMILES strings stand for the structures.

Drawing on ChEMBL document CHEMBL2176955, “Discovery of the macrocycle 11-(2-pyrrolidin-1-yl-ethoxy)-14,19-dioxa-5,7,26-triaza-tetracyclo[19.3.1.1(2,6).1(8,12)]heptacosa-1(25),2(26),3,5,8,10,12(27),16,21,23-decaene (SB1518), a potent Janus kinase 2/fms-like tyrosine kinase-3 (JAK2/FLT3) inhibitor for the treatment of myelofibrosis and …” (J Med Chem, 2011), this text covers IC50 and solubility for 19 molecules.

A word on the IC50: it is the concentration at which inhibition is half-maximal. One may read the solubility as how much of the substance goes into solution per volume. The low end stands for little dissolved substance, the high end for much dissolved substance.

Sequence of Tyrosine-protein kinase JAK2 (O60674 whole entry): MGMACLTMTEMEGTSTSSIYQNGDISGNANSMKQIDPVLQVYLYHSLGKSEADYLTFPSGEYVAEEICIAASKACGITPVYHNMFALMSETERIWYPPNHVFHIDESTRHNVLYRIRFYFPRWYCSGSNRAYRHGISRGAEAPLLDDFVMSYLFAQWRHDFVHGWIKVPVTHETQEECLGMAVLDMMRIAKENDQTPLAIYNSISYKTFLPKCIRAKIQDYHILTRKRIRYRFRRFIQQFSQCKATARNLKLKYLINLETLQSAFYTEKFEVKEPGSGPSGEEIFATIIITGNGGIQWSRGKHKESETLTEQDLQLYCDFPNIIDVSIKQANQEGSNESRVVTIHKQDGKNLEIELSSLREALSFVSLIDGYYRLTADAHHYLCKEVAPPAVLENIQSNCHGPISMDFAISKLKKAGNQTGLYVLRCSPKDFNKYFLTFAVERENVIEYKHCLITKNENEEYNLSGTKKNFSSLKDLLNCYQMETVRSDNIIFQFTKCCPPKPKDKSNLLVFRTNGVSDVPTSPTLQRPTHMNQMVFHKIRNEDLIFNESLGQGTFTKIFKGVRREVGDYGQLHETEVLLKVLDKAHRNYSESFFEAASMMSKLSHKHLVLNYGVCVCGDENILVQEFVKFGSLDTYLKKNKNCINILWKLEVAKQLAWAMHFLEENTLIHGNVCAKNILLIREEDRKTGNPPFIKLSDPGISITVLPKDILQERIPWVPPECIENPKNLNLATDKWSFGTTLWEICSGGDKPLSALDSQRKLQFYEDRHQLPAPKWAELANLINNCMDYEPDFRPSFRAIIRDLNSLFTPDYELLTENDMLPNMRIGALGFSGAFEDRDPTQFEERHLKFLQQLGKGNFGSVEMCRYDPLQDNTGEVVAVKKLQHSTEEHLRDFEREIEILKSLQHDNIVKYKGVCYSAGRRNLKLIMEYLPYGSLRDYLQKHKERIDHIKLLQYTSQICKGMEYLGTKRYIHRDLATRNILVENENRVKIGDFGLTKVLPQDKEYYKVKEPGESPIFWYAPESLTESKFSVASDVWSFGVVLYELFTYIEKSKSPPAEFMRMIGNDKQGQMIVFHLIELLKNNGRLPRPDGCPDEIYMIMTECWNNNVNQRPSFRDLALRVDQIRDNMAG
Sequence of Tyrosine-protein kinase JAK1 (P23458 whole entry): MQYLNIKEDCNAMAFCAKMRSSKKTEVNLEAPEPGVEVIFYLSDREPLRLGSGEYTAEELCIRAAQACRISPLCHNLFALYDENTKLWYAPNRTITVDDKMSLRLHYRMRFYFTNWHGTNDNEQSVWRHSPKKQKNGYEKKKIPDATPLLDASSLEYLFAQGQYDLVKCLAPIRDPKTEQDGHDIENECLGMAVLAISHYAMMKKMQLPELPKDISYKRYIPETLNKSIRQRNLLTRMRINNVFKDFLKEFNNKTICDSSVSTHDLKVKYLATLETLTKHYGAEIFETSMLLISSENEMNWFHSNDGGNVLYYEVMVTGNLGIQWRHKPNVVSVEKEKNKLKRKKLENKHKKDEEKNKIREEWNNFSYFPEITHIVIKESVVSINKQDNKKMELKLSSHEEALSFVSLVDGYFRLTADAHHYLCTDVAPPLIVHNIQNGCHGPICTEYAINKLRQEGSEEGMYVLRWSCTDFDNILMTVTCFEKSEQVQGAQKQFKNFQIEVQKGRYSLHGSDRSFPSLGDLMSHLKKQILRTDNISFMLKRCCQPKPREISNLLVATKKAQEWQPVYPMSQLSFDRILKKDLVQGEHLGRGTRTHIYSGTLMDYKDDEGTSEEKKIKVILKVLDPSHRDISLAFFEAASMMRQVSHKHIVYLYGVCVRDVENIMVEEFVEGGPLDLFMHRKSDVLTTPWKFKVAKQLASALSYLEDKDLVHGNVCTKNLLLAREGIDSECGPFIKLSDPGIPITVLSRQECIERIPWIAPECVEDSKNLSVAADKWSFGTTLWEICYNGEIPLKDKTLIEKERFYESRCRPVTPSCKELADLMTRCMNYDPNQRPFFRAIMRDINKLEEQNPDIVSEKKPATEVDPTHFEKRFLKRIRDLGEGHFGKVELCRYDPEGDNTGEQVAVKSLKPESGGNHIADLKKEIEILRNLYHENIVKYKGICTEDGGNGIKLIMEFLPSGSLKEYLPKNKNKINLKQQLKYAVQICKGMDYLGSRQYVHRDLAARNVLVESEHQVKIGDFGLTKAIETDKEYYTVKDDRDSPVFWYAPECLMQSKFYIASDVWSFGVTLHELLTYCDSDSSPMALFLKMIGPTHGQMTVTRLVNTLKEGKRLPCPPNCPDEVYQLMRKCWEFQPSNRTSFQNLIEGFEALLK
Sequence of Non-receptor tyrosine-protein kinase TYK2 (P29597 whole entry): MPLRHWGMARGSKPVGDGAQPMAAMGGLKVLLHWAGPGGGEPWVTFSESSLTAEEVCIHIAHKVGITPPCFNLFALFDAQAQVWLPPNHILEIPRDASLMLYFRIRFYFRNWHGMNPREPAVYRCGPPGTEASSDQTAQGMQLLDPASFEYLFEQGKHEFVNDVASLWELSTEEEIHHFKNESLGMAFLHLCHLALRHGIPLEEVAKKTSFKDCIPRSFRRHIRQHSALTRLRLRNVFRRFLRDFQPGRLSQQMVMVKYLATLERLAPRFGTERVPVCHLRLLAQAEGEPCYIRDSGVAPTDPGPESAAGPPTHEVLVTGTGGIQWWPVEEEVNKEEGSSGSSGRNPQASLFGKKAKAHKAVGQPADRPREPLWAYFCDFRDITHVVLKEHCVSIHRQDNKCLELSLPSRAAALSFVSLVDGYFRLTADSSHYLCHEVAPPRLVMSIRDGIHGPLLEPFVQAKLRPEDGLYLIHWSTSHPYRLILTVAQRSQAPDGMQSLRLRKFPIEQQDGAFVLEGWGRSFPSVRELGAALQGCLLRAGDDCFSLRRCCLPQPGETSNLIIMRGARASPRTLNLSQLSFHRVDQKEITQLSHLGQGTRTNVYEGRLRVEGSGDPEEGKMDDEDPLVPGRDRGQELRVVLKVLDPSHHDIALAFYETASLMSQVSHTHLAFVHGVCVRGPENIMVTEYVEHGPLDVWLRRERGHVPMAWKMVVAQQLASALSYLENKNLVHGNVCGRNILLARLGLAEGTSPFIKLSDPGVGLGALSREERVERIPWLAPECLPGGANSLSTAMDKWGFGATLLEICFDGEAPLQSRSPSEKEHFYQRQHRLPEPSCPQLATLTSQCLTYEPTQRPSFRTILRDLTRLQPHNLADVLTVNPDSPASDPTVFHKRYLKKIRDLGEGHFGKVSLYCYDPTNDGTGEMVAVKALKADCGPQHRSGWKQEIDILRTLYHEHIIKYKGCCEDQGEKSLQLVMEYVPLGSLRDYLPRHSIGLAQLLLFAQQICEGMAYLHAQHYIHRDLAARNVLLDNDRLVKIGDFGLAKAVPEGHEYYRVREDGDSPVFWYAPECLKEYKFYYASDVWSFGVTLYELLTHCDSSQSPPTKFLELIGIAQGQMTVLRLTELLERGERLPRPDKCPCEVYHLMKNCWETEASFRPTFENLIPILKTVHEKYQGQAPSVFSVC

Consider `COc1ccc2cc1-c1ccnc(n1)Nc1ccc(OCCN3CCCC3)c(c1)COCC=CCOC2`, for which the IC50 in series [1] is 12 nM; in series [2], 620 nM; in series [3], > 10000 nM; in series [4] it was 330 nM; in series [5], 7200 nM; in series [6] it was 4900 nM.
Regarding `C1=CCCOc2cccc(c2)-c2ccnc(n2)Nc2cccc(c2)OCC1`, the 50% inhibitory concentration (IC50) in series [1] is 1100 nM; in series [2] it was 5200 nM; in series [3] it was > 10000 nM; in series [4] it was 1200 nM; in series [5], > 10000 nM; in series [6], > 10000 nM.
As to `O=C1CCN(CCOc2ccc3cc2COCC=CCOCc2cccc(c2)-c2ccnc(n2)N3)C1` (mixture of isomers), the IC50 is 67 nM in series [1]; 140 nM in series [2]; 5800 nM in series [3]; 22 nM in series [4]; 380 nM in series [5]; 940 nM in series [6].
For the molecule `Nc1cc2cc(c1)Nc1nccc(n1)-c1cccc(c1)COCC=CCOC2` (mixture of isomers), the solubility in series [7] came out at 25 µg/mL. Further, the IC50 in series [1] was found to be 52 nM; in series [3] it was 240 nM; in series [4], 35 nM.
In the case of `CCN(CC)CCC(=O)Nc1cc2cc(c1)Nc1nccc(n1)-c1cccc(c1)COCC=CCOC2` (mixture of isomers), the IC50 in series [1] was 78 nM; in series [2] it was 18 nM; in series [3], 400 nM; in series [4], 44 nM; in series [5], 390 nM; in series [6], 1900 nM.
In series [7], `COc1cc2cc(c1OCCN1CCCC1)COCC=CCOCc1cccc(c1)-c1ccnc(n1)N2` (mixture of isomers) displayed a solubility of 154 µg/mL. For the same molecule, the half-maximal inhibitory concentration (IC50) worked out at 6 nM in series [1]; 170 nM in series [2]; 3400 nM in series [3]; 36 nM in series [4]; 1700 nM in series [6].
Regarding `Fc1cnc2nc1-c1cccc(c1)COCC=CCOCc1cc(ccc1OCCN1CCCC1)N2` (mixture of isomers), the IC50 in series [1] came to 15 nM; in series [2], 140 nM; in series [3], 1550 nM; in series [4] it was 17 nM; in series [5] it was 1000 nM; in series [6], 830 nM.
Take `Fc1cc2cc(c1)-c1ccnc(n1)Nc1ccc(OCCN3CCCC3)c(c1)COCC=CCOC2` (mixture of isomers): the solubility in series [7] was 2.61 µg/mL. Further, the IC50 in series [1] was 8 nM; in series [2], 36 nM; in series [3], 2000 nM; in series [4] it was 24 nM; in series [6] it was 380 nM.
For the molecule `Fc1ccc2cc1COCC=CCOCc1cc(ccc1OCCN1CCCC1)Nc1nccc-2n1` (mixture of isomers), the IC50 in series [1] was 40 nM; in series [3], 3250 nM; in series [4], 25 nM; in series [5], 720 nM; in series [6] it was 4600 nM.
With `COc1ccc2cc1COCC=CCCOc1cccc(c1)-c1ccnc(n1)N2` (mixture of isomers), the 50% inhibitory concentration (IC50) is 310 nM in series [1]; 150 nM in series [2]; > 10000 nM in series [3]; 130 nM in series [4]; 3000 nM in series [6].
For the molecule `COc1ccc2cc1COCC=CCOCc1cccc(c1)-c1ccnc(n1)N2` (mixture of isomers), the IC50 in series [1] was found to be 190 nM; in series [2] it was 210 nM; in series [3] it was 860 nM; in series [4], 70 nM; in series [5], 1200 nM; in series [6], 1900 nM.
As to `Oc1ccc2cc1COCC=CCOCc1cccc(c1)-c1ccnc(n1)N2` (mixture of isomers), the IC50 in series [1] is 170 nM; in series [2], 170 nM; in series [3], 210 nM; in series [4], 53 nM; in series [5] it was 1100 nM; in series [6], 400 nM.
Turning to `C1=CCOCc2cc(ccc2N2CCOCC2)Nc2nccc(n2)-c2cccc(c2)COC1` (mixture of isomers), the IC50 in series [1] was 32 nM; in series [2], 160 nM; in series [3], > 10000 nM; in series [4], 60 nM; in series [6], 8700 nM.
In series [7], `CN1CCN(c2ccc3cc2COCC=CCOCc2cccc(c2)-c2ccnc(n2)N3)CC1` (mixture of isomers) displayed a solubility of 26.4 µg/mL. Moreover, the half-maximal inhibitory concentration (IC50) was 30 nM in series [1]; 190 nM in series [2]; > 10000 nM in series [3]; 41 nM in series [4]; 3600 nM in series [6].
`CC(=O)N1CCN(c2ccc3cc2COCC=CCOCc2cccc(c2)-c2ccnc(n2)N3)CC1` (mixture of isomers): the IC50 in series [1] is 38 nM; in series [2], 110 nM; in series [3], 6200 nM; in series [4] it was 120 nM; in series [5], 6000 nM; in series [6] it was 2800 nM.
As to `CCS(=O)(=O)N1CCN(c2ccc3cc2COCC=CCOCc2cccc(c2)-c2ccnc(n2)N3)CC1` (mixture of isomers), the half-inhibitory concentration (IC50) is 150 nM in series [1]; 140 nM in series [2]; > 10000 nM in series [3]; 150 nM in series [4]; > 10000 nM in series [5]; > 10000 nM in series [6].
In series [7], `CN(C)CCN(C)c1ccc2cc1COCC=CCOCc1cccc(c1)-c1ccnc(n1)N2` (mixture of isomers) gave a solubility of 171 µg/mL. Also, the IC50 in series [1] turned out to be 31 nM; in series [2], 71 nM; in series [3] it was 88 nM; in series [4], 77 nM; in series [6], 3600 nM.
With `ClCCOc1ccc2cc1COCC=CCOCc1cccc(c1)-c1ccnc(n1)N2` (mixture of isomers), the half-inhibitory concentration (IC50) in series [1] was 76 nM; in series [2], 470 nM; in series [3], > 10000 nM; in series [4], 220 nM; in series [5] it was > 10000 nM; in series [6], > 10000 nM.
Consider `O=C1CCCN1CCOc1ccc2cc1COCC=CCOCc1cccc(c1)-c1ccnc(n1)N2` (mixture of isomers), for which the IC50 in series [1] is 140 nM; in series [2], 180 nM; in series [3] it was 9400 nM; in series [4], 22 nM; in series [5], 500 nM; in series [6], 1300 nM.
